ChEMBL document CHEMBL4823269, “Acyclic nucleoside phosphonates with 2-aminothiazole base as inhibitors of bacterial and mammalian adenylate cyclases” (Eur J Med Chem, 2021)

Columns and labels:
J774.A1 = assay: Cytotoxicity against mouse J774.A1 cells assessed as reduction in cell viability at 10 uM measured after 5 hrs by Cell TiterGlo Luminescent assay relative to control; type: cell-based; conditions: j774.a1, 5 h
[1] = Inhibition of Bordetella pertussis ACT by cell free assay
In short: (§1)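 Run cell-free on the bacterial enzyme, with the phosphono diphosphate forms (nucleoside triphosphate analogues) added directly rather than the bisamide prodrugs; an IC50 was obtained.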

[2] = Inhibition of Bordetella pertussis ACT exposed to mouse J774.A1 cells assessed as inhibition of ACT-induced cAMP accumulation cells pretreated for 5 hrs measured after 30 mins followed by enzyme addition by immunoassay; type: cell-based
[3] = target: T1, Calmodulin-sensitive adenylate cyclase (Bacillus anthracis, UniProt P40136); assay: Inhibition of Bacillus anthracis edema factor by cell free assay; in short: as §1
T1 sequence (P40136 whole entry): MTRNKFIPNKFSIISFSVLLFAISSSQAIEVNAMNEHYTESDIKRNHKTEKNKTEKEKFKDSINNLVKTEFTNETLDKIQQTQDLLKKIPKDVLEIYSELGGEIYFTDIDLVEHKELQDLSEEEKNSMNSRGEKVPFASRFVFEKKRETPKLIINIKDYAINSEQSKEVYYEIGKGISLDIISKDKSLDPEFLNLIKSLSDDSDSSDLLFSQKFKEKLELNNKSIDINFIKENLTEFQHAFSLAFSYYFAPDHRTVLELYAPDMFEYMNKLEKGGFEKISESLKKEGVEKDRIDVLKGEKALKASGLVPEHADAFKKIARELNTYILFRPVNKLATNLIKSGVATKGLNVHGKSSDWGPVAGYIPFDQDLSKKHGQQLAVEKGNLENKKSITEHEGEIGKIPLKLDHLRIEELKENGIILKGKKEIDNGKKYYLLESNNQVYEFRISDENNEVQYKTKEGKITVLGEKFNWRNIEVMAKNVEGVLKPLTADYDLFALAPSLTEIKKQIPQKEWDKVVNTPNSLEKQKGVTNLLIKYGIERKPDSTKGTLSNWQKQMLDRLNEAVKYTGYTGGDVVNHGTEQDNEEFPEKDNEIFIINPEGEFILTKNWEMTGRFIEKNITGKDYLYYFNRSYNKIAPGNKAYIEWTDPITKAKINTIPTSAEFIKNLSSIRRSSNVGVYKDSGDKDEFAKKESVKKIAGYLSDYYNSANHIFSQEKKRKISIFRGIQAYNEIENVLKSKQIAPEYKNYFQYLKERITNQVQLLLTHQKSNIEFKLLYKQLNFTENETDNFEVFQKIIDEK

CCCCOc1cccc(-c2sc(N)nc2CCOCP(=O)(N[C@@H](Cc2ccccc2)C(=O)OC(C)C)N[C@@H](Cc2ccccc2)C(=O)OC(C)C)c1
Activity (J774.A1): 35%

CNC(=O)c1ccc(-c2sc(N)nc2CCOCP(=O)(O)OP(=O)(O)OP(=O)(O)O)cc1
IC50 [1]: 0.0374 µM

CC(C)OC(=O)[C@H](Cc1ccccc1)NP(=O)(COCCc1nc(N)sc1-c1ccccc1OCc1ccccc1)N[C@@H](Cc1ccccc1)C(=O)OC(C)C
Activity (J774.A1): 115%
IC50 [2]: > 10 µM

CC(C)OC(=O)[C@H](Cc1ccccc1)NP(=O)(COCCc1nc(N)sc1-c1cccc(F)c1)N[C@@H](Cc1ccccc1)C(=O)OC(C)C
Activity (J774.A1): 99%

CC(C)Cc1sc(N)nc1-c1ccc(P(=O)(O)OP(=O)(O)OP(=O)(O)O)o1
IC50 [3]: 5.06 µM
IC50 [1]: 16 µM

Nc1nc(CCOCP(=O)(O)OP(=O)(O)OP(=O)(O)O)c(-c2ccccc2OCc2ccccc2)s1
IC50 [3]: 7.81 µM
IC50 [1]: 0.184 µM

CC(C)OC(=O)[C@H](Cc1ccccc1)NP(=O)(COCCc1csc(N)n1)N[C@@H](Cc1ccccc1)C(=O)OC(C)C
Activity (J774.A1): 72%
IC50 [2]: > 10 µM

Nc1nc(CCOCP(=O)(O)OP(=O)(O)OP(=O)(O)O)c(-c2cccc(OCc3ccccc3)c2)s1
IC50 [1]: 0.192 µM

CC(C)OC(=O)[C@H](Cc1ccccc1)NP(=O)(COCCc1nc(N)sc1-c1cccnc1)N[C@@H](Cc1ccccc1)C(=O)OC(C)C
Activity (J774.A1): 99%
IC50 [2]: 2.62 µM

CC(C)Oc1ccc(-c2sc(N)nc2CCOCP(=O)(O)OP(=O)(O)OP(=O)(O)O)cc1
IC50 [1]: 0.185 µM

CC(C)Cc1sc(N)nc1-c1ccc(P(=O)(O)N[C@@H](Cc2ccccc2)C(=O)OC(C)C)o1
Activity (J774.A1): 86%
IC50 [2]: 14.2 µM

CNC(=O)c1cccc(-c2sc(N)nc2CCOCP(=O)(N[C@@H](Cc2ccccc2)C(=O)OC(C)C)N[C@@H](Cc2ccccc2)C(=O)OC(C)C)c1
Activity (J774.A1): 106%
IC50 [2]: 8.45 µM

Nc1nc(CCOCP(=O)(O)OP(=O)(O)OP(=O)(O)O)c(-c2cccc(F)c2)s1
IC50 [1]: 0.313 µM

CNC(=O)c1ccc(-c2sc(N)nc2CCOCP(=O)(N[C@@H](Cc2ccccc2)C(=O)OC(C)C)N[C@@H](Cc2ccccc2)C(=O)OC(C)C)cc1
Activity (J774.A1): 99%

CC(C)OC(=O)[C@H](Cc1ccccc1)NP(=O)(COCc1csc(N)n1)N[C@@H](Cc1ccccc1)C(=O)OC(C)C
Activity (J774.A1): 83%
IC50 [2]: > 10 µM

COc1ccc(-c2sc(N)nc2CCOCP(=O)(N[C@@H](Cc2ccccc2)C(=O)OC(C)C)N[C@@H](Cc2ccccc2)C(=O)OC(C)C)c(C)c1
Activity (J774.A1): 57%
IC50 [2]: 1.16 µM

CNS(=O)(=O)c1cccc(-c2sc(N)nc2CCOCP(=O)(N[C@@H](Cc2ccccc2)C(=O)OC(C)C)N[C@@H](Cc2ccccc2)C(=O)OC(C)C)c1
Activity (J774.A1): 99%

CC(C)Cc1sc(N)nc1-c1ccc(P(=O)(NC(Cc2ccccc2)C(=O)OC(C)C)N[C@@H](Cc2ccccc2)C(=O)OC(C)C)o1 (stereo not given in full)
Activity (J774.A1): 88%
IC50 [2]: 2.12 µM

CC(C)OC(=O)[C@H](Cc1ccccc1)NP(=O)(COCCc1nc(N)sc1-c1cccc(OCc2ccccc2)c1)N[C@@H](Cc1ccccc1)C(=O)OC(C)C
Activity (J774.A1): 72%

CC(C)OC(=O)[C@H](Cc1ccccc1)NP(=O)(COCCc1nc(N)sc1-c1ccc(OC(C)C)cc1)N[C@@H](Cc1ccccc1)C(=O)OC(C)C
Activity (J774.A1): 81%

CNS(=O)(=O)c1ccc(-c2sc(N)nc2CCOCP(=O)(N[C@@H](Cc2ccccc2)C(=O)OC(C)C)N[C@@H](Cc2ccccc2)C(=O)OC(C)C)cc1
Activity (J774.A1): 94%
IC50 [2]: > 10 µM

CC(C)OC(=O)[C@H](Cc1ccccc1)NP(=O)(COCCn1cnc2c(N)ncnc21)N[C@@H](Cc1ccccc1)C(=O)OC(C)C
Activity (J774.A1): 93%
IC50 [2]: 0.15 µM

CC(C)OC(=O)[C@H](Cc1ccccc1)NP(=O)(COCCc1nc(N)sc1-c1ccccc1)N[C@@H](Cc1ccccc1)C(=O)OC(C)C
Activity (J774.A1): 112%

CC(C)OC(=O)[C@H](Cc1ccccc1)NP(=O)(COCc1nc(N)sc1-c1ccccc1)N[C@@H](Cc1ccccc1)C(=O)OC(C)C
Activity (J774.A1): 54%
IC50 [2]: 4.68 µM

CC(C)OC(=O)[C@H](Cc1ccccc1)NP(=O)(COCCc1nc(N)sc1-c1cccc(OC(C)C)c1)N[C@@H](Cc1ccccc1)C(=O)OC(C)C
Activity (J774.A1): 44%
IC50 [2]: 1.72 µM

CC(C)OC(=O)[C@H](Cc1ccccc1)NP(=O)(COCCc1nc(N)sc1Sc1ccccc1)N[C@@H](Cc1ccccc1)C(=O)OC(C)C
Activity (J774.A1): 36%
IC50 [2]: 0.93 µM

COc1cc(OC)cc(-c2sc(N)nc2CCOCP(=O)(N[C@@H](Cc2ccccc2)C(=O)OC(C)C)N[C@@H](Cc2ccccc2)C(=O)OC(C)C)c1
Activity (J774.A1): 86%
IC50 [2]: 1.43 µM

Nc1ncnc2c1ncn2CCOCP(=O)(O)OP(=O)(O)OP(=O)(O)O [ADEFOVIR DIPHOSPHATE]
IC50 [3]: 0.036 µM
IC50 [1]: 0.0178 µM
